# From PubChem BioAssay AID493149 (Broad Institute, 2011)
# Where “and” joins values, the source holds several entries; their conditions need not be identical. Identical values can stand only once. Records with an inconclusive call do not appear. Calls of active or inactive are those of the source.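 How the source made its calls: active means every repeat run gives a falling-signal curve whose half-maximal concentration stays within the set limit; inconclusive means runs disagree, flat moderate inhibition, or unreliable fit; inactive means flat weak response, opposite effect, or too weak.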
# Columns and labels:
# [1] = tested on: C. albicans CaCi-8 + fluconazole, Alamar Blue growth, 48 h; assay: growth inhibition of resistant C. albicans with fluconazole, dose response, CaCi-8 strain, Alamar Blue, dry powder, set 9 (AID 493149)
# In short: (§1)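 System: fluconazole-resistant C. albicans strain CaCi-8; Times: 48 h compound growth at 37 °C, 2 h RT dye; Technique: Alamar Blue fluorescence, 1:200 final, Ex 544 nm, Em 590 nm.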
# [2] = as above; details: C. albicans CaCi-8 + fluconazole, Alamar Blue growth, 48 h
# In short: as §1
SMILES,AC50 [1],"activity change, negative = inhibition ([2]; at 26 µM (top of the series))",further results
COC(=O)Cn1nc(-c2ccccc2)c2ccc(Cl)cc21,8.57 µM,–,–
COC(=O)Cn1nc(-c2ccc(F)cc2)c2ccccc21,8.21 µM,–,–
COC(=O)Cn1nc(-c2ccccc2)c2cc(OC)ccc21,18.6 µM,–,–
O=C(Cn1c2ccccc2c2nc3n(c(=O)c21)CCS3)N1CCCC1,1.65 µM and 3.48 µM,–,–
COC(=O)[C@@H](C)n1nc(-c2ccccc2)c2ccccc21 (racemic),15.9 µM,–,–
COC(=O)CCn1nc(-c2ccccc2)c2ccccc21,–,-11.6% (inactive),–
COC(=O)Cn1nc(-c2cccc(C)c2)c2ccccc21,1.34 µM,–,–
CC(C)(C)OC(=O)Cn1nc(-c2ccccc2)c2ccccc21,–,14.2% (inactive),–
COC(=O)Cn1nc(-c2ccc(C(F)(F)F)cc2)c2ccccc21,–,-7.01% (inactive),–
COC(=O)Cn1nc(-c2ccccc2C)c2ccccc21,6.96 µM,–,–
COC(=O)Cn1nc(-c2ccccc2)c2ccc(F)cc21,8.34 µM,–,–
COC(=O)Cn1nc(-c2ccccc2)c2ccc(C)cc21,7.29 µM,–,–
N#CCn1nc(-c2ccccc2)c2ccccc21,–,-24.1% (inactive),–
COC(=O)Cn1nc(-c2ccccc2)c2ccccc21,2.18 µM,–,–
O=C(Cn1nc(-c2ccccc2)c2ccccc21)Oc1ccccc1,–,-1.98% (inactive),–
COC(=O)Cn1nc(-c2ccccc2)c2cc(F)ccc21,6.98 µM,–,–
COC(=O)Cn1nc(-c2cccc(F)c2)c2ccccc21,2.14 µM,–,–
COC(=O)Cn1nc(-c2ccccc2)c2ccc(OC)cc21,12.7 µM,–,–
COC(=O)Cn1nc(-c2ccccc2)c2ccc(C#N)cc21,–,-13.5% (inactive),–
COC(=O)Cn1nc(-c2ccccc2)c2cc(C)ccc21,5.33 µM,–,–
COC(=O)Cn1nc(-c2cncnc2)c2ccccc21,–,–,"activity change, negative = inhibition ([2]; at 19.5 µM (top of the series)): -4.22% (inactive)"
COC(=O)Cn1c2ccccc2c2nc3n(c(=O)c21)CCS3,8.51 µM,–,–
CCOC(=O)Cn1nc(-c2ccccc2)c2ccccc21,–,-1.88% (inactive),–
c1ccc(-c2nn(Cc3ncco3)c3ccccc23)cc1,–,4.54% (inactive),–
CC(C)OC(=O)Cn1nc(-c2ccccc2)c2ccccc21,–,6.95% (inactive),–
COC(=O)Cn1nc(-c2ccccc2OC)c2ccccc21,10.2 µM,–,–
COC(=O)Cn1nc(-c2cccc(OC)c2)c2ccccc21,1.2 µM,–,–
COC(=O)Cn1nc(-c2ccc(OC)cc2)c2ccccc21,8.3 µM,–,–
c1ccc(-c2nn(Cc3nn[nH]n3)c3ccccc23)cc1,–,-10.1% (inactive),–
